Data as given in ChEMBL document CHEMBL1154117, “Synthesis and evaluation of a novel series of quinoline derivatives with immunosuppressive activity” (Bioorg Med Chem, 2009).

Tests used:
[1] = Immunosuppressive activity in BALB/c mouse splenocytes assessed as inhibition of concanavalin A-induced cell proliferation at 100 uM after 48 hrs by MTT assay; format: functional; conditions: Splenocyte
Procedure, shortened: (§1)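 Spleen cells (5 × 10⁵) from male BALB/c mice aged 6–8 weeks, erythrocytes lysed, stimulated with ConA 5 μg/mL in RPMI-1640/10% FBS. Compounds diluted from DMSO stock. ConA-stimulated cells used as control. Proliferation read by MTT added 4 h before end of culture, SDS/DMF lysis for 6 h, absorbance at 570 nm.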

[2] = Cytotoxicity against BALB/c mouse splenocytes at 100 uM after 48 hrs by MTT assay; format: cell-based, Splenocyte; conditions: read-out: INH
Procedure, shortened: (§2)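 BALB/c spleen single-cell suspension, erythrocytes depleted with Tris-buffered NH4Cl (0.155 M NH4Cl, 16.5 mM Tris, pH 7.2). Cells cultured in RPMI-1640 with 10% FBS and compound diluted from DMSO stock (0.1% DMSO in control). Medium-alone cells served as control. MTT (5 mg/mL) added 4 h before end of culture, then SDS/DMF lysis buffer (pH 7.2) for 6 h. Absorbance read at 570 nm and growth inhibition % calculated.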

[3] = Cytotoxicity against BALB/c mouse splenocytes at 10 uM after 48 hrs by MTT assay; format: cell-based, Splenocyte; conditions: read-out: INH; procedure, shortened: as §2
[4] = Cytotoxicity against BALB/c mouse splenocytes at 30 uM after 48 hrs by MTT assay; format: cell-based, Splenocyte; conditions: read-out: INH; procedure, shortened: as §2
[5] = Immunosuppressive activity in BALB/c mouse splenocytes assessed as inhibition of concanavalin A-induced cell proliferation at 30 uM after 48 hrs by MTT assay; format: functional; conditions: Splenocyte; procedure, shortened: as §1
[6] = Immunosuppressive activity in BALB/c mouse splenocytes assessed as inhibition of concanavalin A-induced cell proliferation at 10 uM after 48 hrs by MTT assay; format: functional; conditions: Splenocyte; procedure, shortened: as §1
Splenocyte [7] = assay: Immunosuppressive activity against concanavalin A-induced BALB/c mouse splenocytes assessed as inhibition of [3H]thymidine incorporation at 10 uM by liquid scintillation counting; format: functional
Splenocyte [8] = assay: Immunosuppressive activity against concanavalin A-induced BALB/c mouse splenocytes assessed as inhibition of [3H]thymidine incorporation at 1 uM by liquid scintillation counting; format: functional
Splenocyte [9] = assay: Immunosuppressive activity against concanavalin A-induced BALB/c mouse splenocytes assessed as inhibition of [3H]thymidine incorporation at 30 uM by liquid scintillation counting; format: functional
T-cell [10] = assay: Immunosuppressive activity against concanavalin A-induced BALB/c mouse splenocytes assessed as T-cells activation at 10 uM after 24 hrs by FACS assay; format: functional
Procedure, shortened: (§3)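 Male BALB/c splenocytes (6–8 weeks), 5 × 10⁵, stimulated with ConA 5 μg/mL, with or without compound. After 24 h, cells washed twice in cold PBS and stained with CD25-FITC and CD4-APC for 30 min at 4 °C. Washed again and analysed by flow cytometry as the CD4+CD25+/CD4+ percentage.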

T-cell [11] = assay: Immunosuppressive activity against concanavalin A-induced BALB/c mouse splenocytes assessed as T-cells activation at 3 uM after 24 hrs by FACS assay; format: functional; procedure, shortened: as §3
T-cell [12] = assay: Immunosuppressive activity against concanavalin A-induced BALB/c mouse splenocytes assessed as T-cells activation at 1 uM after 24 hrs by FACS assay; format: functional; procedure, shortened: as §3
T-cell [13] = assay: Immunosuppressive activity against concanavalin A-induced BALB/c mouse splenocytes assessed as T-cells activation at 30 uM after 24 hrs by FACS assay; format: functional; procedure, shortened: as §3

SMILES | inhibition at 100 µM [1] [%] | cytotoxicity at 48 h, 100 µM [2] [%] | cytotoxicity at 48 h, 10 µM [3] [%] | cytotoxicity at 48 h, 30 µM [4] [%] | inhibition at 30 µM [5] [%] | inhibition at 10 µM [6] [%] | inhibition at 10 µM (Splenocyte [7]) [%] | inhibition at 1 µM (Splenocyte [8]) [%] | inhibition at 30 µM (Splenocyte [9]) [%] | Activity (T-cell [10]) [%] | Activity (T-cell [11]) [%] | Activity (T-cell [12]) [%] | Activity (T-cell [13]) [%]
Cc1cc(=O)c2c(O)cc(O)cc2[nH]1 | 26.7 | 11.2 | 9.1 | 9.9 | 4.4 | 7.5 |  |  |  |  |  |  | 
CCCCC(=O)Oc1ccnc2cc(OC)cc(OC)c12 | 13.9 | 9.4 | 4.5 | 10.5 | 5.3 | 4.1 |  |  |  |  |  |  | 
COc1cc(OC)c2c(OC(=O)c3ccc([N+](=O)[O-])cc3)ccnc2c1 | 64 | 9.5 | 6 | 11.1 | 34.1 | 18.4 |  |  |  |  |  |  | 
COc1cc(OC)c2c(OC(C)=O)ccnc2c1 | 22.7 | 11.3 | 8.3 | 11.2 | 9.7 | 4.1 |  |  |  |  |  |  | 
COc1cc(OC)c2c(OC(=O)c3cccc(Br)c3)ccnc2c1 | 91 | 21 | 1.7 | 1.7 | 48.8 | 16.9 |  |  |  |  |  |  | 
COc1cc(OC)c2c(O[C@@H]3OC[C@@H](O)[C@H](O)[C@H]3O)ccnc2c1 | 41 | 11.2 | 6.9 | 9.1 | 14.9 | 10.3 |  |  |  |  |  |  | 
COc1cc(OC)c2c(=O)cc[nH]c2c1 | 12.3 | 7.5 | 6.1 | 7.8 | 3.7 | 0.1 |  |  |  |  |  |  | 
CCCCCCCCC(=O)Oc1ccnc2cc(OC)cc(OC)c12 | 31.9 | 11.6 | 6.4 | 2 | 2 | 4.4 |  |  |  |  |  |  | 
COc1cc(OC)c2c(OC(=O)c3ccccc3Br)ccnc2c1 | 93.3 | 29.2 | 9.8 | 22.5 | 85.7 | 51.2 | 42 | 4.8 | 85.4 | 93.63 | 93.23 | 94.92 | 86.21
O=c1cc[nH]c2cc(O)cc(O)c12 | 18 | 8.6 | 1.8 | 10.9 | 1.7 | -0.9 |  |  |  |  |  |  | 
COc1cc(OC)c2c(OC(=O)c3cccc(I)c3)ccnc2c1 | 85.2 | 11.6 | 3 | 5.6 | 50.5 | 24.7 |  |  |  |  |  |  | 
COc1cc(OC)c2c(O[C@@H]3O[C@H](CO)[C@@H](O)[C@H](O)[C@H]3O)ccnc2c1 | 20.4 | 9.5 | 7.6 | 9.1 | 6 | 3.6 |  |  |  |  |  |  | 
COc1cc(OC)c2c(OC(=O)c3ccc(Cl)cc3)ccnc2c1 | 86.3 | 21.9 | 3.4 | 0.3 | 47.4 | 30.1 |  |  |  |  |  |  | 
COc1cc(OC)c2c(OC(=O)c3ccc(Cl)cc3Cl)ccnc2c1 | 79.2 | 22.7 | 16.5 | 20.8 | 62.3 | 35.3 |  |  |  |  |  |  | 
COc1cc(OC)c2c(OC(=O)c3cccc([N+](=O)[O-])c3)ccnc2c1 | 82.8 | 12.2 | 3.3 | 8.1 | 42 | 18.8 |  |  |  |  |  |  | 
COC(=O)c1ccc(C(=O)Oc2ccnc3cc(OC)cc(OC)c23)cc1 | 91.4 | 23.6 | 6.6 | 2.2 | 27.8 | 15.7 |  |  |  |  |  |  | 

SMILES | inhibition at 100 µM [1] [%] | cytotoxicity at 48 h, 100 µM [2] [%] | cytotoxicity at 48 h, 10 µM [3] [%] | cytotoxicity at 48 h, 30 µM [4] [%] | inhibition at 30 µM [5] [%] | inhibition at 10 µM [6] [%] | inhibition at 10 µM (Splenocyte [7]) [%] | inhibition at 1 µM (Splenocyte [8]) [%] | inhibition at 30 µM (Splenocyte [9]) [%] | Activity (T-cell [10]) [%] | Activity (T-cell [11]) [%] | Activity (T-cell [12]) [%] | Activity (T-cell [13]) [%]
COc1cc(OC)c2c(OC(=O)c3ccccc3I)cc(C)nc2c1 | 91.5 | 37.6 | -3.4 | 18.2 | 54 | 19.9 |  |  |  |  |  |  | 
COc1cc(OC)c2c(OC(=O)c3ccc(Br)cc3)ccnc2c1 | 48.2 | 20.7 | 8.6 | 7.3 | 17.5 | 9.2 |  |  |  |  |  |  | 
COc1cc(OC)c2c(OC(=O)c3ccccc3)cc(C)nc2c1 | 81.5 | 13.7 | -7.6 | -0.2 | 34.8 | 5.7 |  |  |  |  |  |  | 
COc1cc(OC)c2c(OC(=O)c3ccccc3OC)ccnc2c1 | 85.3 | 47.9 | 10.3 | 17.6 | 35.2 | 11.3 |  |  |  |  |  |  | 
COc1cc(OC)c2c(OC(=O)c3cc(Cl)cc(Cl)c3)ccnc2c1 | 7.9 | 7.2 | 3.4 | 10.7 | 5.1 | 3.9 |  |  |  |  |  |  | 
COc1ccc(C(=O)Oc2ccnc3cc(OC)cc(OC)c23)cc1 | 17.7 | 13.4 | 8.2 | 11.3 | 11 | 7.8 |  |  |  |  |  |  | 
COc1cc(OC)c2c(OC(=O)c3ccc(I)cc3)ccnc2c1 | 91.3 | 23.4 | 6 | 6.6 | 47.2 | 26.4 |  |  |  |  |  |  | 
COc1cc(OC)c2c(OC(=O)c3cc([N+](=O)[O-])cc([N+](=O)[O-])c3)ccnc2c1 | 5.6 | 13.4 | 3.4 | 9.5 | 5.1 | 6.3 |  |  |  |  |  |  | 
COc1cc(OC)c2c(=O)cc(C)[nH]c2c1 | 57.2 | 23.6 | 6.5 | 14.7 | 35.4 | 15.9 |  |  |  |  |  |  | 
CCCCCCCC/C=C\CCCCCCCC(=O)Oc1ccnc2cc(OC)cc(OC)c12 | 22.2 | 7.2 | 4.1 | 8.8 | 8.5 | 4.4 |  |  |  |  |  |  | 
COc1cc(OC)c2c(OC(=O)c3cccc(Cl)c3)ccnc2c1 | 90.8 | 12.2 | 3.1 | 9.4 | 42 | 20.6 |  |  |  |  |  |  | 
COc1cc(OC)c2c(OC(=O)c3ccccc3F)ccnc2c1 | 31 | 19.5 | 7.7 | 12.8 | 14.3 | 9.3 |  |  |  |  |  |  | 
COc1cc(OC)c2c(O[C@@H]3O[C@H](CO)[C@H](O)[C@H](O)[C@H]3O)ccnc2c1 | 17.8 | 17 | 6.2 | 4.2 | 11.2 | 4.2 |  |  |  |  |  |  | 
COc1cc(OC)c2c(OC(=O)c3cc(Br)cc(Br)c3)ccnc2c1 | 12.1 | 6.3 | 5.5 | 9.4 | 10 | 6.4 |  |  |  |  |  |  | 
COc1cc(OC)c2c(OC(=O)c3ccccc3)ccnc2c1 | 35.4 | 7.7 | 0 | 4.6 | 13.1 | 6.2 |  |  |  |  |  |  | 
